This is a sample that favours compounds with a hit; in the whole collection about 8.4% have one here.
Ecoli WT expand = growth inhibitors of E. coli BW25113 wild type. OD600 absorbance. growth inhibition, % at 100 µM. 0.15% of 98,000 active. AID 710;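 active means growth inhibition above about 50% at one test dose, limit read from the data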;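 further: growth measured after 20 h incubation at 37 °C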
PostGolgi yeast = growth inhibition of a yeast mutant, post-Golgi transport screen; 0.9% of 98,000 active; post-Golgi transport phenotypic cell assay; inhibition, % at 10 µM; AID 739;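 further: yeast cells grown in 1536-well plates; yeast grown about 18 h at 30C before absorbance read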
Ecoli tolC = growth inhibitors of E. coli BW25113 tolC mutant; growth inhibition, % at 10 µM (by protocol); OD615; AID 573; 2.2% of 65,000 active;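 active means growth inhibition at or above a cutoff equal to the mean over every tested compound plus 3 SD, cut at about 60% in these data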;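 further: growth measured after 20 h incubation at 37 °C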
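Signal: optical density read at 615 nm; Assay system: E. coli ΔtolC::kan strain BW25113; Times: 20 h incubation with compound, 37 °C; Dosing: 10 µM final, single dose.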
Cav32 inh = inhibitors of human Cav3.2 T-type calcium channel. Cav3.2-expressing cells, Fluo-4 calcium fluorescence FDSS; active compounds read low. B-score at 10 µM. 4% of 100,000 active. AID 449739;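 active means single-dose well whose peak fluorescence ratio is a statistical outlier from its plate by either plate-standardised score or position-corrected B-score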
PostGolgi ctrl = yeast control strain growth, post-Golgi counter-screen; inhibition, % at 10 µM; efflux-deficient yeast background strain, growth absorbance A615, 16 h; 5% of 98,000 active
Numbers without * were called inactive; / = no result shown. Unless noted, no stated cut-off is given here; in the data, active means inhibition above about 30%; inactive means the rest.

SMILES | Ecoli WT expand | PostGolgi yeast | Ecoli tolC | Cav32 inh | PostGolgi ctrl
CCN(CC)CCn1c2ccccc2c2cnc(N)c(C#N)c21 | 22 | 2 | / | 1.4 | 52*
O=C(CCNc1cc(Cl)cc(Cl)c1)c1ccco1 | 27 | 7 | 85* | -4.2 | 15
O=C1CN(C(=O)c2ccc(Br)o2)C(c2ccccc2)c2cc(Cl)ccc2N1 (configuration not stated) | -6 | -15 | 85* | -4.5* | 26
Cc1c(C(=O)NCC2CCCO2)oc2ccc(S(=O)(=O)N3CC(C)CC(C)C3)cc12 (configuration not stated) | 0 | -2 | 3 | -4* | 5
O=C(Nc1ccccc1Oc1ccccc1)c1ccc(Br)o1 | -1 | 3 | 25 | -1.3 | 51*
Cc1ccccc1NC(=O)c1sc(Cl)nc1-c1ccccc1 | 10 | -10 | / | 1.9 | 39*
COC(=O)c1cc2ccsc2n1CC(=O)N(C)C1CCCCC1 | 0 | -4 | / | / | 8
Nc1ccc(N(c2ccccc2)c2ccc(N)cc2)cc1 | 5 | 8 | / | 0.076 | 3
CCO/N=C(\C)c1c(O)c(CC)c(-c2ccccc2)n(-c2ccccc2)c1=O | / | / | / | -3.9* | /
COc1ccc(-c2noc(CN(C(=O)C(C)(C)C)C(C)C)n2)cc1 | -5 | 6 | 5 | -0.62 | 6
CCN(C(=O)COc1cc(=O)n(CC)c2ccccc12)c1cc(Cl)ccc1OC | 0 | -4 | 16 | -5.5* | 23
Cc1ccc(C(=O)C(OC(=O)CN2C(=O)c3ccccc3C2=O)c2ccccc2)cc1 (configuration not stated) | -13 | -1 | / | -5.9* | 14
Cc1ccc2c3c([nH]c2c1C)-c1nonc1CC3 | / | / | / | -2 | /
CC(C)N(C(=O)CSc1nnc(CNc2ccc(F)cc2)o1)C(C)C | / | / | / | 0.63 | /
CCn1c(SCc2ccc(C#N)cc2)nnc1-c1ccc(S(=O)(=O)N2CCCCC2)cc1 | -13 | 11 | 31 | -1.7 | 43*
COCc1cc(C)nc(OCC(=O)N/N=C/c2cccc(OC)c2)c1C#N | 2 | -3 | / | 0.9 | 7
N#Cc1nc(-c2cccc3ccccc23)oc1N1CCCCC1 | -13 | 8 | -7 | / | 2
Cc1ccc(OCc2nc(-c3ccccn3)no2)c(Br)c1 | 14 | -5 | 21 | -2.9 | 34*
COCC(C)NCc1ccccc1C (configuration not stated) | 3 | 10 | -19 | 0.13 | 10
Cc1nc(CSc2nnc3scc(-c4ccc(Cl)cc4)n23)cs1 | 5 | 5 | 11 | 0.43 | 12
CN(C)C=Nc1ncc2c3ccccc3n(CCN(C)C)c2c1C#N | 12 | -10 | 10 | 1.7 | 25
Cc1c(C(=O)COC(C)(C)C)[nH]c2ccccc12 | 11 | -24 | 2 | / | 6
CCOC(=O)Cn1c2ccccc2c2nc3ccccc3nc21 | 2 | 18 | -15 | -1.5 | 8
CC[C@H](C)[C@@H](C(=O)N1CCNCC1)n1cc([C@@H](N)CO)nn1 | / | / | / | 0.072 | /
O=C(O)C1CSC(CCc2ccccc2)N1 (configuration not stated) | 0 | 6 | 15 | -1 | 13
SMILES | Ecoli WT expand | PostGolgi yeast | Ecoli tolC | Cav32 inh | PostGolgi ctrl
CCOC(=O)c1sc(NC(=O)CSc2nc(C)cc(-c3ccccc3)n2)c(C#N)c1C | 5 | -6 | / | 0.7 | 19
Cc1cccc(Oc2c(C=O)c3ccccc3n2C)c1 | 7 | 5 | / | -2.7 | 16
Cc1ccc2c(CC(=O)NCC3COc4ccccc4O3)coc2c1 (configuration not stated) | 0 | 1 | 31 | -6.6* | 6
CCCCC1(Cc2ccc(OC)c([N+](=O)[O-])c2)C(=O)N(c2ccccc2)N(c2ccccc2)C1=O | -13 | -4 | / | -3.6* | 14
Cc1ccc2c(C)[nH]c(=O)cc2c1 | 11 | -7 | -5 | -0.0049 | 4
COC(=O)c1c(NC(=O)CC2NCCNC2=O)sc2c1CCCC2 (configuration not stated) | 9 | 5 | -4 | 0.058 | -4
O=C(C1CC1)N1CCc2cc(Br)cc(S(=O)(=O)NC3CCCCC3)c21 | 4 | -2 | 36 | -0.78 | 14
COc1cc2c3c([nH]c2cc1F)C(=O)NCC3 | / | / | / | 0.53 | /
Cc1[nH]nc2c1C1(CCC(c3ccccc3)CC1)C(C#N)=C(N)O2 (configuration not stated) | 6 | -7 | 33 | -0.17 | 31*
CCc1nc2ccccc2c(=O)n1NC(=O)c1c(O)c2cccc3c2n(c1=O)CCC3 | 0 | 3 | 64* | -6.1* | 16
Cc1cccc(C(=O)N2CCN(c3ccc(C(F)(F)F)cn3)CC2)c1C | 8 | 0 | / | -4.7* | 22
O=C(CSCc1cccc(CSCC(=O)Nc2ccc3ccccc3c2)n1)Nc1ccc2ccccc2c1 | -18 | -2 | / | / | 7
Cc1ccc(CSc2nc3c(c(N(C)C)n2)CCCC3)cc1 | 6 | -15 | / | -1.7 | 41*
O=C(CSc1nc(-c2cccs2)cc(C(F)(F)F)n1)NCc1ccccc1 | -4 | -3 | / | -2.2 | 30*
O=C(CCC(=O)c1cccs1)Nc1ccc(F)c(F)c1F | 14 | -3 | / | 0.49 | 14
O=[N+]([O-])c1cc(/C=N/N2CCN(C3c4ccccc4-c4ccccc43)CC2)ccc1Cl | -19 | 1 | / | -0.14 | 7
Cc1cc(NC(=O)CCCSc2nc(-c3ccco3)cc(C(F)(F)F)n2)n(-c2ccccc2)n1 | / | / | / | -4.3* | /
O=C(NCCc1ccc(Cl)cc1)c1nnc(Cc2ccc(Cl)cc2)o1 | / | / | 3 | / | /
COc1ccc(CN(C(=O)CN2C(=O)COc3ccccc32)C2CCCC2)c(OC)c1 | -5 | -4 | 71* | -0.81 | 26
Cn1c(=O)c2c(nc(N3CCCCCC3)n2Cc2cccc3ccccc23)n(C)c1=O | -9 | 8 | 74* | / | 62*
COc1ccc(S(=O)(=O)N2CCN(Cc3ccc4c(c3)OCO4)CC2)c2ccccc12 | -4 | -7 | 25 | -0.87 | 35*
Cc1ccc(CSc2ncnc3c2cnn3Cc2ccccc2)cc1 | 1 | 1 | / | 0.014 | 3
C=CCSc1nnc(-c2cc3c(s2)-c2ccccc2CC3)o1 | -3 | 5 | / | -0.38 | 9
Cn1cc(Cl)c(C(=O)OCC(=O)Nc2nc(-c3ccc(Br)cc3)cs2)n1 | / | / | / | -5.9* | /
COc1ccc(C2CC(=O)c3cnc(NC(=O)c4ccccc4)nc3C2)c(OC)c1 (configuration not stated) | 0 | 0 | 6 | -3.3* | 12
O=C(NNC(=O)c1cc(-c2ccc(Cl)c(Cl)c2)nc2ccccc12)Nc1ccccc1 | -7 | 5 | / | / | 10

Screens deposited in PubChem by several laboratories.
